Measured values from different studies.
Lines come from different studies, so protocols differ.
Target: Acetylcholinesterase (ACHE, Homo sapiens, UniProt P22303)

Clc1ccc2c(C3CCN(CCc4c[nH]c5ccccc45)CC3)c[nH]c2c1  inhibition (enzyme activity, inhibitor; 10 µM): 4%
Nc1ncc(-c2nc(N3CCOCC3)nc(N3CCOCC3)n2)c(C(F)F)n1  remaining activity (enzyme activity, inhibitor; 10 µM): 98%
COc1ccc2c(c1)[nH]c1c(C)nccc12  inhibition (enzyme activity, inhibitor, Ellman; 1 µM): 33.8%
c1ccc(C(NCCNC(c2ccccc2)c2ccccc2)c2ccccc2)cc1  inhibition (enzyme activity, inhibitor; 10 µM): 13%
CCN1C(=O)C=CC1=O  inhibition (enzyme activity, inhibitor; 30 µM): ~20%
COc1ccc(S(=O)(=O)N2CCCCC2)cc1C  inhibition (ligand displacement, radioligand; 10 µM): < 30%
C[C@H](C(=O)N[C@H]1COc2ccccc2[C@@H]1S(C)(=O)=O)c1ccc(F)cc1  inhibition (enzyme activity, inhibitor; 10 µM): 1%
COCc1c(-c2cc3cc(C)cc(OC)c3s2)c2c(N)ncnn2c1CN1CCNC(=O)C1  inhibition (enzyme activity, inhibitor; 10 µM): -1%
O=C(Nc1cccnn1)N1CCN([C@@H]2CCOc3cc(C(F)(F)F)ccc32)CC1  inhibition (enzyme activity, inhibitor; 20 µM): -3%
Cc1ncc(C)n2nc(/C=C/c3nc(N4CCCC4)cc(N4CCOCC4)n3)nc12  inhibition (enzyme activity, inhibitor; 10 µM): 4%
O=C(O)c1ccccc1O  inhibition (enzyme activity, inhibitor, Ellman; 20 µM): 1.3%
C=CCn1c2cc(OC(=O)CCN3CCN(Cc4ccccc4)CC3)ccc2c2ccnc(C)c21  inhibition (enzyme activity, inhibitor, Ellman; 1 µM): 36.4%
O=C1CN(C(=O)CCn2ccnc2)CC(O)CN1CCc1ccccc1 (stereo not drawn)  inhibition (enzyme activity, inhibitor, Ellman; 10 µM): 21.6%
CN(CCN1CCC(OC(=O)Nc2ccccc2-c2ccccc2)CC1)C(=O)c1ccc(CN2CCC(C(N)=O)CC2)cc1  inhibition (enzyme activity, inhibitor; 1 µM): 9%
CCOP(=O)(OCC)Oc1ccc([N+](=O)[O-])cc1  kinact/KI (enzyme activity, inhibitor): 1510 M⁻¹ s⁻¹
